# Assay outcomes deposited in PubChem by several laboratories.
# A selection: hits, their analogues and other compounds. The true share with any hit is near 7.9%.
# JNK3 inh: JNK3 kinase activity inhibitors, primary screen, biochemical, human, purified enzyme. Mitogen-activated protein kinase 10 (Homo sapiens), P53779. HTS. inhibition, % at 8 µM. hit rate 0.61% among 60,000. AID 746, 2007; in the data active means inhibition above about 17%;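 further: 0% = DMSO and 100% = reference inhibitor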
# Target sequence (P53779 whole entry, looked up): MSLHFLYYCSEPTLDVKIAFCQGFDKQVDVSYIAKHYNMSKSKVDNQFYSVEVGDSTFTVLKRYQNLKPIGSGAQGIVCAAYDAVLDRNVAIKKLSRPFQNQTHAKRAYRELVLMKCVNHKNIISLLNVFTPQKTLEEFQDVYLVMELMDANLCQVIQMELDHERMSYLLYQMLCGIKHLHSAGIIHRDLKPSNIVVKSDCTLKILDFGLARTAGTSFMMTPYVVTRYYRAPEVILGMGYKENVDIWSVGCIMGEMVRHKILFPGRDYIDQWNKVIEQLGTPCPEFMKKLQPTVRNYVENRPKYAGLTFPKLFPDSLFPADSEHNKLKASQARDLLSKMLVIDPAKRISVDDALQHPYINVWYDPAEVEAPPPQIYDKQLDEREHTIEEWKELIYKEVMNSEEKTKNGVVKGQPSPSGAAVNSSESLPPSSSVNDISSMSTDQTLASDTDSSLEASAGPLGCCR
# RORA act: activators of orphan receptor RORA, primary screen, cell-based, luminescence; hit rate 1.5% among 65,000; CHO-K1 Gal4-RORA LBD luciferase reporter; percent increase over mock-subtracted basal signal; activation, % at 10 µM; AID 560, 2006;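 active means activation above the mean of all tested compounds plus 3 SD, cut at about 49% in these data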;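 further: 0% = DMSO-treated RORA cells and 100% = added signal equal to DMSO minus mock-transfected cells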
# HEK293 NFkB inh: inhibitors of PMA/ionomycin-induced NF-kB reporter, primary screen, antigen receptor NF-kB inhibitor project, cell-based, HEK-293 luciferase reporter, luminescence; hit rate 0.21% among 62,000; AID 465, 2006; inhibition, % at 3 µM; HEK-293 NF-kB luciferase reporter;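 active means inhibition above the mean of all tested compounds plus 3 SD, cut at about 40% in these data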;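 further: 0% = stimulated DMSO wells and 100% = 10 µM reference inhibitor 5653914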
#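 Reagent: PMA plus ionomycin mix as NF-kB-activating stimulus. Assay system: NF-kB luciferase reporter HEK-293 cells. Technique: luminescence from luciferase substrate reagent. Incubation: 1 h compound pre-incubation, 16 h PMA/ionomycin at 37 °C. Benchmarks: DMSO only as uninhibited control, 10 µM reference inhibitor as full inhibition. Repeats: tested once.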
# SF-1 act: activators of human SF-1, primary screen, cell-based, CHO-K1, Gal4-SF-1 LBD, luciferase luminescence. Steroidogenic factor 1 (Homo sapiens), Q13285. CHO-K1 Gal4-SF-1 LBD luciferase reporter; % increase over DMSO SF-1-specific signal. activation, % at 10 µM. hit rate 1.9% among 65,000. AID 522, 2006;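 active means activation above the mean activation of all tested compounds plus 3 SD, cut at about 50% in these data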
#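 Test system: CHO-K1 cells co-transfected with Gal4 DBD–human SF-1 LBD, 5xGal4 luciferase reporter. Quantity: 4,000 cells per well. Compound: 10 µM only. Incubation: compound added 1 h post-seeding, 20 h exposure at 37 °C, 5% CO2. Detection: SteadyLite luciferase luminescence. Replication: one test per compound.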
# D1 mod: D1 CRE-luciferase signal change, two-sided – cell-based, HEK293 D1, dopamine EC30, D1 allosteric modulator project, primary screen | D(1A) dopamine receptor (Homo sapiens), P21728 | dopamine EC30 potentiation; actives deviate in either direction | B-score at 10 µM | hit rate 5.9% among 58,000 | AID 641, 2007;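 active means luminescence count or its row- and column-corrected plate score outside the 99.7% band of the plate's sample wells, on either side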
# D1 mod confirm: D1 receptor positive allosteric modulators, retest, confirmation, cell-based, HEK293 D1, CRE-luciferase, duplicate; shares compounds with D1 mod; dopamine EC30 potentiation; hits give high values; luminescence at 10 µM; hit rate 88% among 2,200; AID 642, 2007;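 active means luminescence in either of two replicates above the same-plate mean plus 3 SD of the low-dose dopamine control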
# D1 no dopamine: D1 receptor agonism without dopamine, confirmation, mechanism study for D1 allosteric modulator project, cell-based, HEK293 D1, CRE-luciferase, secondary assay 1; AID 646, 2007; shares compounds with D1 mod; hit rate 0.8% among 1,900; luminescence, no dopamine; hits give high values; luminescence at 10 µM; in the data active means luminescence above about 3900
# Isoprot counter: counter-screen for D1 modulators: isoproterenol response in HEK293 cells. calls only at 10 µM. HEK293 D1 CRE-luciferase, isoproterenol EC30 counter-screen. shares compounds with D1 mod. hit rate 63% among 2,200. AID 647;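 active means luminescence in either replicate above plate mean of wells with a partly effective reference agonist dose plus 3 SD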;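 further: isoproterenol raises cAMP through native beta-adrenoceptor Gs so signal bypasses D1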
# Numbers without * were called inactive; i = inactive; x = no result shown; + = active, no number.
SMILES,JNK3 inh,RORA act,HEK293 NFkB inh,SF-1 act,D1 mod,D1 mod confirm,D1 no dopamine,Isoprot counter
CCCNc1nc2c(c(=O)[nH]c(=O)n2C)n1CCC(C)C,-2.7,-16.4,-5.7,-10.4,7.52*,12920*,1500,+
CCc1cc2c(CN3CCN(CCO)CC3)cc(=O)oc2cc1O,-1.4,16.1,8.2,-8.9,-0.151,x,x,x
O=C(O)CCCn1nc(-c2ccccc2)c2ccccc21,-2.3,-15.5,1.7,-4.3,x,x,x,x
CN(C)Cc1c(O)ccc2occ(C(=O)c3ccccc3)c12,1.1,-4.8,13.4,-10.0,0.501,x,x,x
N#Cc1c2n(c3c(=O)n(Cc4ccc(Cl)cc4)cnc13)CCCCC2,-0.2,-14.6,21.2,6.0,11.2*,13432*,1956,+
Nc1nc(SCc2ccc3c(c2)OCCO3)n[nH]1,0.9,27.9,7.7,10.8,4.9*,9268*,1676,i
COC(=O)c1cc(OC)c(OC)cc1NC(=O)c1ccoc1C,2.8,-14.0,-0.1,-19.7,1.15,x,x,x
O=C(c1ccc2c(c1)OCCCO2)c1cccs1,-3.5,22.2,-39.7,53.7*,-1.16,x,x,x
CC(C)c1ccc(OCc2ccc(C(=O)N3CCN(c4ccccn4)CC3)cc2)cc1,-0.9,35.4,-0.3,43.3,-1.27,x,x,x
N=c1n(CCN2CCOCC2)c2ccccc2n1CC(O)COc1ccccc1 (stereo not given),-1.1,8.5,20.6,6.3,-2.06,x,x,x
CCOC(=O)C1C(=O)CC(C)(O)C(C(=O)OCC)C1/C=C/c1ccccc1 (stereo not given),7.3,-8.4,21.2,7.2,-0.167,x,x,x
Cc1[nH]nc2c1C(c1ccc(F)cc1)C1=C(CC(C)(C)CC1=O)N2 (stereo not given),1.9,4.6,5.4,12.4,6.27*,12860*,1600,i
CCOC(=O)Nc1sc(C(=O)N(CC)CC)c(C)c1C(=O)OCC,-5.3,-4.8,6.6,0.8,5.08*,14176*,1880,i
CCn1c(SCC(=O)OCc2ccccc2)nc2c1c(=O)n(C)c(=O)n2C,2.8,-7.5,11.3,-4.6,3.95*,5976,1308,i
CC1=C(C(=O)NCCN2CCN(C)CC2)C2(CCC(C)CC2)OC1=O (stereo not given),1.7,9.0,18.0,-13.7,-0.227,x,x,x
Nc1ccc(SC(F)(F)F)cc1C(=O)c1ccccc1,-0.2,-14.5,5.3,-15.8,14*,13336*,1612,+
CC1(c2ccccc2)NC(=O)N(CC(=O)NC(=O)NC2CCCC2)C1=O (stereo not given),4.2,4.4,6.8,-5.2,-0.977,x,x,x
CC(C)C(C(=O)Nc1ccc(N2CCOCC2)cc1)N1C(=O)c2ccccc2C1=O (stereo not given),1.4,-14.9,1.8,-7.9,-0.509,x,x,x
N#Cc1c(N)nc2c(c1-c1ccncc1)CCCCC2,1.2,-14.4,8.9,-6.5,2.9,x,x,x
CCOC(=O)c1[nH]c2ccccc2c1NC(=O)c1nonc1C,x,-13.9,16.6,0.7,5.8*,11368*,1672,+
c1ccc(CCc2ccccc2-c2nc(-c3ccccn3)no2)cc1,-5.9,-1.8,0.3,-10.4,-0.815,x,x,x
CC(=O)N(Cc1ccc2c(c1)OCO2)C1CC(=O)N(CCc2ccccc2)C1=O (stereo not given),2.7,12.6,20.7,9.8,-0.00636,x,x,x
CCN(CC(=O)NC1CCCCCC1)S(=O)(=O)c1ccccc1,-2.0,-3.5,3.0,-16.5,6.74*,4392,1572,i
COc1ccc(NC(=O)c2nc[nH]c2C(=O)Nc2ccccc2C)cc1,4.5,27.4,20.7,24.4,7.54*,14740*,1512,+
CCOc1ccc(C(=O)OCC(=O)NCc2ccco2)cc1OCC,1.9,-6.2,3.4,-12.7,7.73*,12216*,1596,+
SMILES,JNK3 inh,RORA act,HEK293 NFkB inh,SF-1 act,D1 mod,D1 mod confirm,D1 no dopamine,Isoprot counter
COc1ccc(-c2nnc(SCc3ccccc3F)o2)cc1OC,1.9,39.9,3.1,45.6,11.7*,22288*,1720,+
COC(=O)CSc1nnc(-c2ccco2)n1-c1ccc(C)cc1,2.1,3.8,1.2,-21.5,14.9*,17312*,1612,+
Cc1cc2n(n1)C(c1sccc1C)Nc1ccccc1-2 (stereo not given),0.1,14.0,1.8,0.0,8.38*,9040*,x,+
c1ccc2[nH]c(-c3cscn3)nc2c1,7.5,31.8,x,33.9,-0.00835,x,x,x
CCOC(=O)NCCc1ccc(OC)cc1,-3.2,7.2,-6.5,-5.5,3.75*,8468*,1752,i
C=CCn1c(SCC(=O)Nc2sc(C)c(C)c2C(=O)OCC)nnc1-c1sc(N)nc1C,8.6,-16.1,4.6,8.5,2.71*,10116*,1640,i
Cc1cc(OCc2nc(-c3cccnc3)no2)c(C)cc1Br,-2.3,-16.2,8.6,2.6,0.111,x,x,x
Cc1cc2n(n1)C(c1ccccc1)Nc1ccccc1-2 (stereo not given),-0.7,-18.0,25.0,7.5,13.9*,14996*,1724,+
CCCN(C#N)c1nc(NCC)nc(NC(C)C)n1,5.1,42.9,8.9,9.3,16.6*,24080*,1560,+
O=C(CCc1nc(-c2ccccc2F)no1)Nc1ccc(Oc2ccccc2)cc1,2.4,-6.2,22.0,-29.7,8.64*,4944,1544,i
CCOC(=O)CSc1nnc(-c2ccco2)n1-c1ccc(C)cc1,4.1,-6.3,10.6,-5.5,4.29*,5532,x,+
CCS(=O)(=O)NCCc1csc(C)n1,1.2,-28.7,8.5,2.7,0.673,x,x,x
Clc1ccc(NCc2nnc3n2CCCCC3)cc1,-3.4,0.6,16.8,6.1,0.185,x,x,x
Cc1cc(-c2ccccc2)nc2cc(C(N)=O)nn12,-4.4,2.2,9.1,6.7,9.44*,9500*,1480,+
